Most compounds without a hit are left out; they make up all but 2.1% or so of the library.
EBNA-1 inhibitor: EBNA-1 DNA-binding inhibitors, primary screen, biochemical, fluorescence polarization. inhibition, % at 14.8 µM. actives 0.34% (n = 300,000); in the data active = inhibition above about 28%
MLLE-PAM2 inh: inhibitors of PABP1 MLLE–PAM2 peptide binding, primary screen, biochemical, fluorescence polarization, FITC-PAM2, GST-MLLE. inhibition, % at 20 µM. actives 0.36% (n = 360,000). Polyadenylate-binding protein 1 (Homo sapiens), P11940; in the data active = inhibition above about 35%, passing the limit was not always enough
Target sequence (P11940 whole entry, looked up): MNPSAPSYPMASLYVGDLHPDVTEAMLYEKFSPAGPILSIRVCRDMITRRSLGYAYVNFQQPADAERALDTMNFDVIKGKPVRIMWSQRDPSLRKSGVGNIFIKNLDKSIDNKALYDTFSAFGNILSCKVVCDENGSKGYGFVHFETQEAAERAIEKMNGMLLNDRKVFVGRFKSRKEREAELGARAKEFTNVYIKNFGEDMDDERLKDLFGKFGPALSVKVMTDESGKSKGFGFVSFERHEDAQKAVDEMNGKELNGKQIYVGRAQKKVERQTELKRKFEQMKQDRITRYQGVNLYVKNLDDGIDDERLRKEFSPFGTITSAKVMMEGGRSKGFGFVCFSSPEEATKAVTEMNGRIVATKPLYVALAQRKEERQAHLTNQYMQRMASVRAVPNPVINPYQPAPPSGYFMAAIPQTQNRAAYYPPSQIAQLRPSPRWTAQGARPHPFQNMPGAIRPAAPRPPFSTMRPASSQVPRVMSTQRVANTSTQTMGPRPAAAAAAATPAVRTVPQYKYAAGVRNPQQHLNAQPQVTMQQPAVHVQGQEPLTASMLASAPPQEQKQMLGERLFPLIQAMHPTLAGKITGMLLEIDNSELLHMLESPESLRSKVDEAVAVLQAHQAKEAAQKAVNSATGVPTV
ZTA DNA inh: counter-screen for EBNA-1 inhibitors: inhibitors of Epstein-Barr virus ZTA | P03206 | ZTA-DNA binding, fluorescence polarization | inhibition, % at 11 µM | actives 0.15% (n = 320,000) | AID 2234; in the data active = inhibition above about 33%
eIF4H FP inh: human eIF4H binding inhibitors, primary screen, translation initiation inhibitor project, biochemical, uHTS, fluorescence polarization. Eukaryotic translation initiation factor 4H (Homo sapiens), Q15056. eIF4H fluorescence polarization binding assay. inhibition, % at 35 µM. actives 0.94% (n = 290,000). AID 2012, 2009;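 also: calls also rest on retests at 20 µM and on dose response follow-up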
NS3 helicase inh: inhibitors of HCV NS3 helicase, primary screen, biochemical, Cy5 molecular beacon fluorescence. NS3 helicase DNA unwinding. inhibition, % at 10.9 µM. actives 0.56% (n = 290,000). AID 1800, 2009;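 active = inhibition above the mean of all tested compounds plus 3 SD, set per campaign, cut at about 35% in these data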
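Measured by: Cy5 fluorescence, 0 and 60 min reads / Assay system: NS3 helicase fragment of HCV / Control set: low DMSO, high thioflavine S at 110 µM / Times: 1 h reaction at 25 °C, ATP-initiated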
PABP polyA inh: PABP poly(A) RNA binding inhibitors, primary screen, biochemical, fluorescence polarization, uHTS; actives 1% (n = 290,000); inhibition, % at 35 µM; Polyadenylate-binding protein 1 (Homo sapiens), P11940; AID 2014, 2009;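 also: calls also rest on retests at 20 µM and on dose response follow-up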
Hits are given with their value; . = inactive; ? = inconclusive; / = no result given; + = active, no number. Unless noted, no rule for the calls is given here.

SMILES	EBNA-1 inhibitor	MLLE-PAM2 inh	ZTA DNA inh	eIF4H FP inh	NS3 helicase inh	PABP polyA inh
O=C(O)c1cccnc1SCc1ccc([N+](=O)[O-])cc1	.	.	.	.	.	.
Cc1cccc(C)c1N(CC(=O)NN=C1CCCCCC1)S(C)(=O)=O	.	.	.	.	.	.
Cc1cc(NC(=O)CSCC(=O)N(C)Cc2ccc(Cl)c(Cl)c2)no1	.	.	.	.	.	55
Cn1c(C(=O)N[C@@H](C(=O)O)c2ccccc2)cc2cc(Cl)ccc21	.	.	.	.	.	39
O=C1CC(c2cc([N+](=O)[O-])ccc2Cl)c2c(ccc3ccccc23)N1 (stereo not given)	.	.	.	.	.	.
NS(=O)(=O)c1ccc(N/N=C/C=C/c2ccccc2[N+](=O)[O-])cc1	.	.	.	.	.	.
COc1ccc(/C=C2\SC(=S)N(CCCC(=O)Nc3ccccc3C(=O)O)C2=O)cc1OC	.	.	.	.	.	34
CC(=O)c1ccc(OC(C)C)c(Cc2c(O)nc(N)[nH]c2=O)c1	.	.	.	0.7	.	100
CCOC(=O)C1=C(c2ccccc2)N=c2s/c(=C\c3cc(OC)c(OC)c(OC)c3)c(=O)n2C1c1cccs1 (stereo not given)	.	.	.	?	.	80
CNC(=O)Nc1ccc(Cl)cc1	.	.	.	.	.	.
O=C(NC(=S)Nc1ccc(S(=O)(=O)Nc2nccs2)cc1)c1ccc(F)c(F)c1	.	.	.	.	.	.
Nc1nc(-c2ccc(-n3nncc3-c3ccco3)cc2)cs1	.	/	.	.	.	.
Cc1ccc(SC2CC(=O)N(c3ccc4c(c3)OCCO4)C2=O)cc1 (stereo not given)	.	42	.	.	.	.
O=C(c1nc2n(n1)C(c1ccc(Cl)cc1)C=C(c1ccccc1)N2)N1CCOCC1 (stereo not given)	.	.	.	66	.	65
CCOC(=O)c1ccc(N2C(=O)CC(Sc3ncccn3)C2=O)cc1 (stereo not given)	.	41	.	.	.	.
CCc1cccc(NC(=O)CSCc2nc3sc(C)c(C)c3c(=O)[nH]2)c1	/	.	.	/	/	/
Cc1cccc(N2CCN(C(=O)CCNS(=O)(=O)c3cccs3)CC2C)c1 (stereo not given)	.	.	.	.	.	.
Cc1cccc(N=C2NC(=O)/C(=C/c3cccn3C)S2)c1C	.	.	.	.	.	.
CCCCN1C(=O)/C(=C2\SC(N3CCCCC3)=NC2=O)c2ccccc21	.	40	.	.	.	.
O=C1OC(Nc2cc(Br)cc3cccnc23)c2ccccc21 (stereo not given)	.	.	.	65	.	+
c1coc(-c2nn3c(Cn4nnc5ccccc54)nnc3s2)c1	.	38	.	.	.	.
CC(=O)Nc1nc2n(n1)C(c1ccccc1)C=C(c1ccccc1)N2 (stereo not given)	.	59	.	.	.	.
COC(=O)CSc1nnc(-c2ccc(S(=O)(=O)N3CCC(C)CC3)cc2)o1	.	.	.	.	.	.
CC[C@]1(C(=O)OC)[C@H]2C(=O)N(Cc3ccccc3)C(=O)[C@H]2[C@H]2CN=C(SCC(=O)c3ccccc3)N21	/	38	/	/	/	/
Cc1ccc2c(c1)c1c3n2CCN=C3CCC1	.	.	.	59	.	76
SMILES	EBNA-1 inhibitor	MLLE-PAM2 inh	ZTA DNA inh	eIF4H FP inh	NS3 helicase inh	PABP polyA inh
Cc1ccc(C(=O)C[n+]2cccc3ccccc32)cc1	.	.	.	.	.	.
COc1cccc(-c2coc3c(C)c4oc(=O)c(CCC(=O)O)c(C)c4cc23)c1	.	.	.	.	.	.
CN1CCN(C2=C(Cl)C(=O)N(CCc3ccccc3)C2=O)CC1	.	51	.	?	.	.
O=C(NCC1CCCO1)c1ccc2c(c1)ncn2-c1cccc(F)c1 (stereo not given)	.	.	.	.	.	.
CC(C)(C)[C@H]1CCC(=O)N([C@H](CSc2ccccc2)Cc2ccccc2)CC1	.	.	.	.	.	.
CC(=O)C(=Cc1cc(C)n(-c2ccccc2)c1C)C(C)=O	.	.	.	54	.	7.4
N#C/C(=C(/O)c1ccc(Cl)cc1)c1nc2ccccc2[nH]1	.	.	.	.	.	.
Cc1ccc(C=C2C(Cl)=C(Cl)C(Cl)=C2Cl)cc1	.	/	.	102	.	84
COc1cc(CNc2ccc(N3CCCC3)cc2)ccc1OCc1ccccc1	74	.	76	.	.	.
Cc1ccc2c(c1)c1ccc3c(c1n2C)C(=O)C=CC3=O	/	42	/	.	.	.
CCOC(=O)/C=C(\C)Sc1cc(O)c2ccccc2c1O	/	62	/	.	.	.
Cc1ccc(NC(=O)c2ccccc2)cc1	.	.	.	.	.	.
CC(=O)Nc1ccc2[nH]c3ccccc3c2c1	.	.	.	99	.	73
Cc1cc(C)nc(SCNC(=O)c2ccc(Cl)cc2)n1	.	44	.	.	.	.
C/C(=N\NC(=O)CCC(=O)Nc1ccccc1)c1cccs1	.	.	.	1.1	.	.
Cc1occc1C(=O)NNC(=O)c1ccccc1C(=O)O	.	.	.	.	.	.
COc1ccc(C2CC(c3cccs3)=Nc3ccccc3S2)cc1 (stereo not given)	.	51	.	.	.	.
COc1cccc(/C=C2\SC(=S)N(CCCC(=O)NC3=NCCS3)C2=O)c1	.	.	.	.	.	23
O=C(O)CCc1cc(I)c(Oc2ccc(O)c(I)c2)c(I)c1	/	/	/	65	/	50
COC(=O)c1sccc1N/C=C(\C#N)S(=O)(=O)C(C)(C)C	.	.	.	.	.	.
CCCCNC(=O)c1cc2c(=O)n3cccc(C)c3nc2n1C	/	/	/	.	/	.
CCCCC(=O)Nc1ccc(NC(=O)c2cccnc2)cn1	.	.	.	.	.	.
Cc1ccc2c(C)c(C(=O)NCCc3ccco3)oc2c1C	.	.	.	.	.	.
Cc1ccc(-c2cc(C(=O)N/N=C/c3ccc([N+](=O)[O-])o3)c3ccccc3n2)o1	/	.	/	76	.	32
Nc1ccc(C(=O)N2CCN(S(=O)(=O)c3ccc(Br)cc3)CC2)cc1[N+](=O)[O-]	.	.	.	/	/	/
COc1cc(OC)cc(-c2c(-c3ccc(C(C)=O)cc3)c3cc(-c4cccc5[nH]ccc45)ccc3n2C)c1	/	.	/	/	/	/
CC(C)CN(C(=O)COC(=O)c1ccc2c(c1)NC(=O)CS2)C1CCS(=O)(=O)C1 (stereo not given)	.	55	.	.	.	.
O=S(=O)(c1ccc(NC(=S)Nc2ccc3c(c2)OCO3)cc1)N1CCOCC1	.	.	.	94	.	2.8
CCS(=O)(=O)Nc1cccc(C2=NN(S(=O)(=O)CC)C(c3ccccc3)C2)c1 (stereo not given)	.	.	.	.	.	.
CC(Sc1ccc2c(c1)OCCO2)C(=O)Nc1ncc(Cl)cc1Cl (stereo not given)	.	43	.	.	.	.

Source: PubChem BioAssay (several laboratories)
